This passage reports MIC results from ChEMBL document CHEMBL1123921, “Quinolonecarboxylic acids. 2. Synthesis and antibacterial evaluation of 7-oxo-2,3-dihydro-7H-pyrido[1,2,3-de][1,4]benzothiazine-6-carboxylic acids” (J Med Chem, 1987).

In brackets after ≈: the same amount, converted by molar mass.

Holding throughout (format): functional
Experiment [1] deals with Enterobacter cloacae. Nature of the experiment: In vitro antibacterial activity against clinical isolates of Enterobacter cloacae 041 (gram negative) by agar dilution assay. In short, it runs like this: (§1)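 Agar dilution on Isosensitest agar; compound incorporated by twofold serial dilution. Overnight broth cultures delivered by multipoint inoculator at 10⁵ CFU per point. Plates read after 18 h at 37 °C. MIC taken as the lowest concentration giving complete growth inhibition.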
On the technique in general: Agar dilution tests growth on a series of plates holding different concentrations.

The test system of experiment [2] is Staphylococcus aureus. The experiment is described as follows: In vitro antibacterial activity against clinical isolates of Staphylococcus aureus 18773 (gram-positive) by agar dilution assay. A digest of the protocol: as §1
In experiment [3] the test system is Pseudomonas aeruginosa. The experiment is described as follows: In vitro antibacterial activity against clinical isolates of Pseudomonas aeruginosa 2437 (gram negative) by agar dilution assay. A digest of the protocol: as §1
Experiment [4] deals with Morganella morganii. The experiment is described as follows: In vitro antibacterial activity against clinical isolates of Proteus morganii 27 (gram negative) by agar dilution assay. In short, it runs like this:
as §1

For experiment [5], the system named is Escherichia coli. Nature of the experiment: In vitro antibacterial activity against clinical isolates of Escherichia coli 15 (gram negative) by agar dilution assay. A digest of the protocol:
as §1

Experiment [6] has as its system Klebsiella pneumoniae. The experiment is described as follows: In vitro antibacterial activity against clinical isolates of Klebsiella pneumoniae-4 (gram negative) by agar dilution assay. A digest of the protocol: as §1

A word on the MIC: it is the smallest concentration in the dilution series that meets the test's criterion for growth inhibition. Lower therefore signals greater potency.

Turning to `O=C(O)c1cn2c3c(c(Cl)c(Cl)cc3c1=O)SCC2`, the MIC was above 50 µg/mL in experiment [1]; 0.78 µg/mL (≈ 2.47 µM) in experiment [2]; above 50 µg/mL in experiment [3]; 1.56 µg/mL (≈ 4.93 µM) in experiment [4]; above 50 µg/mL in experiment [5]; 12.5 µg/mL (≈ 39.5 µM) in experiment [6].
